From ChEMBL document CHEMBL1275449, “Potent in vitro antifungal activities of naturally occurring acetylenic acids” (Antimicrob Agents Chemother, 2008)
≈ marks a conversion by molar mass, not a printed value.

Assays:
KB = test: Cytotoxicity against human KB cells up to 32 uM by neutral red method; assay type: cell-based
In short: (§1)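 Neutral red uptake cytotoxicity, top concentration 32 μM.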

Candida tropicalis = test: Antifungal activity against Candida tropicalis ATCC 750 after 48 hrs by CLSI method; assay type: functional, organism-based; conditions: ATCC 750, 48 h
In short: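 Yeast suspensions made from 3-5 colonies off 24-72 h SD agar plates in saline. They were diluted by OD630 standard curve in RPMI 1640 (0.2% dextrose, 0.03% glutamine, 0.165 M MOPS, pH 7.0) to 1.5 × 10³ CFU/ml. Twofold dilutions (11 concentrations, 20% DMSO-saline) run in duplicate. OD530 read before and after 35°C, 48 h. Line values are top test concentrations; no-growth endpoints give MIC/MFC.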

[1] = tested on: Trichophyton mentagrophytes; test: Antifungal activity against Trichophyton mentagrophytes ATCC 9533 by CLSI method; assay type: functional, organism-based
In short: (§2)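 Growth scraped from 1- to 6-week-old potato dextrose slants and filtered through Miracloth. Diluted in 5% Alamar blue-RPMI 1640 (MOPS pH 7.0) to 2.7 × 10⁴ CFU/ml. Eleven twofold dilutions in duplicate. Fluorescence at 544 nm excitation/590 nm emission read before and after 35°C, 5 days. IC50 fitted from percent growth. MIC taken as no detectable growth; MFC from clear or blue wells plated on PD agar.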

Candida albicans [2] = test: Antifungal activity against Candida albicans ATCC 200955 after 48 hrs by CLSI method; assay type: functional, organism-based; conditions: ATCC 200955, 48 h
In short: (§3)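 CLSI broth microdilution. Colonies from 24–72 h SD agar suspended in saline and sized by OD630 standard curve. Inoculum 1.5 × 10³ CFU/ml (final) in RPMI 1640 (0.2% dextrose, 0.03% glutamine, 0.165 M MOPS, pH 7.0). Twofold dilutions (11 levels) from 20% DMSO-saline, in duplicate. 35°C for 48 h, OD530 read before and after. IC50 fitted from % growth. MIC: no detectable growth. MFC: subculture onto SD agar.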

Aspergillus fumigatus [3] = test: Antifungal activity against Aspergillus fumigatus ATCC 90906 after 48 h by CLSI method; conditions: ATCC 90906, 48 h
Candida albicans [4] = test: Antifungal activity against Fluconazole resistant Candida albicans clinical isolate 1 after 48 hrs by CLSI method; assay type: functional, organism-based; in short: as §3
Candida albicans [5] = test: Antifungal activity against Candida albicans ATCC 32354 after 48 hrs by CLSI method; assay type: functional, organism-based; conditions: ATCC 32354, 48 h; in short: as §3
Aspergillus fumigatus [6] = test: Antifungal activity against Aspergillus fumigatus ATCC 204305 after 48 h by CLSI method; conditions: ATCC 204305, 48 h
Candida albicans [7] = test: Antifungal activity against Candida albicans ATCC 60193 after 48 hrs by CLSI method; assay type: functional, organism-based; conditions: ATCC 60193, 48 h; in short: as §3
LLC-PK1 = test: Cytotoxicity against pig LLC-PK1 cells up to 32 uM by neutral red method; assay type: cell-based, Sus scrofa; in short: as §1
Pichia kudriavzevii = test: Antifungal activity against Candida krusei ATCC 6258 after 48 hrs by CLSI method; assay type: functional, organism-based; conditions: ATCC 6258, 48 h
In short: (§4)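 Candida inocula came from 24–72-h SD agar colonies suspended in saline. They were diluted by OD630 standard curve into RPMI 1640 (0.2% dextrose, 0.03% glutamine, 0.165 M MOPS, pH 7.0) to 1.5 × 10³ CFU/ml. Compounds were run as 11 twofold dilutions in 20% DMSO-saline, in duplicate, at 35°C for 48 h, with OD530 read before and after. Percent growth at the top concentration, IC50, MIC, and MFC (SD agar plating) were derived.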

Vero = test: Cytotoxicity against African green monkey Vero cells up to 32 uM by neutral red method; assay type: cell-based; conditions: chlorocebus sabaeus; in short: as §1
Trichophyton rubrum [8] = test: Antifungal activity against Trichophyton rubrum ATCC MYA-4438 by CLSI method; assay type: functional, organism-based; in short: as §2
[9] = tested on: Trichophyton mentagrophytes; test: Antifungal activity against Trichophyton mentagrophytes ATCC MYA-4439 by CLSI method; assay type: functional, organism-based; in short: as §2
BT-549 = test: Cytotoxicity against human BT549 cells up to 32 uM by neutral red method; assay type: cell-based; in short: as §1
Cryptococcus neoformans [10] = test: Antifungal activity against Cryptococcus neoformans ATCC 66031 after 72 hrs by CLSI method; assay type: functional, organism-based; conditions: ATCC 66031, 72 h
In short: (§5)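 SD broth replaced RPMI because growth in RPMI was poor; other CLSI conditions were kept. Inoculum was 1.5 × 10³ CFU/ml from colonies on SD agar, checked by plating. Twofold serial dilutions (11 concentrations) in 20% DMSO-saline were tested in duplicate. OD530 was read before and after incubation at 35°C for 72 h. Percent growth gave IC50; the MIC is the lowest concentration with no detectable growth.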

SK-MEL = test: Cytotoxicity against human SK-MEL cells up to 32 uM by neutral red method; assay type: cell-based; in short: as §1
Candida albicans [11] = test: Antifungal activity against Candida albicans ATCC 90028 after 48 hrs by CLSI method; assay type: functional, organism-based; conditions: ATCC 90028, 48 h; in short: as §3
Candida albicans [12] = test: Antifungal activity against Candida albicans ATCC 14053 after 48 hrs by CLSI method; assay type: functional, organism-based; conditions: ATCC 14053, 48 h; in short: as §3
Candida albicans [13] = test: Antifungal activity against Fluconazole resistant Candida albicans clinical isolate 17 after 48 hrs by CLSI method; assay type: functional, organism-based; in short: as §3
SK-OV-3 = test: Cytotoxicity against human SKOV3 cells up to 32 uM by neutral red method; assay type: cell-based; in short: as §1
Trichophyton rubrum [14] = test: Antifungal activity against Trichophyton rubrum ATCC 10218 by CLSI method; assay type: functional, organism-based; in short: as §2
Cryptococcus neoformans [15] = test: Antifungal activity against Cryptococcus neoformans ATCC 90113 after 72 hrs by CLSI method; assay type: functional, organism-based; conditions: ATCC 90113, 72 h; in short: as §5
Aspergillus niger = test: Antifungal activity against Aspergillus niger ATCC 16404 after 48 h by CLSI method; conditions: ATCC 16404, 48 h
Nakaseomyces glabratus = test: Antifungal activity against Candida glabrata ATCC 90030 after 48 hrs by CLSI methodCandida glabrata; assay type: functional, organism-based; conditions: ATCC 90030, 48 h; in short: as §4

| Compound | Activity (KB) | IC50 (Candida tropicalis) | IC50 [1] | MFC [1] | MIC [1] | IC50 (Candida albicans [2]) | IC50 (Candida albicans [5]) | IC50 (Aspergillus fumigatus [6]) | MIC (Aspergillus fumigatus [6]) | IC50 (Candida albicans [7]) | Activity (LLC-PK1) | IC50 (Pichia kudriavzevii) | MIC (Pichia kudriavzevii) | Activity (Vero) | IC50 (Trichophyton rubrum [8]) | MIC (Trichophyton rubrum [8]) | IC50 [9] | MFC [9] | MIC [9] | Activity (BT-549) | also measured |
| --- | --- | --- | --- | --- | --- | --- | --- | --- | --- | --- | --- | --- | --- | --- | --- | --- | --- | --- | --- | --- | --- |
| CCCCCCCCCCCCC#CCCCCC(=O)O [6-NONADECYNOIC ACID] | Non-toxic | 5.2 µM | 900 nM | 2.7 µM (≈ 0.795 µg/mL) | 2 µM (≈ 0.589 µg/mL) | 0.9 µM | 1.6 µM | 1.1 µM | 2.7 µM (≈ 0.795 µg/mL) | 1.6 µM | Non-toxic | 4100 nM | 10.6 µM (≈ 3.12 µg/mL) | Non-toxic | 600 nM | 3.3 µM (≈ 0.972 µg/mL) | 400 nM | 0.7 µM (≈ 0.206 µg/mL) | 0.7 µM (≈ 0.206 µg/mL) | Non-toxic | MIC (Candida albicans [2]): 1.3 µM (≈ 0.383 µg/mL); IC50 (Aspergillus fumigatus [3]): 1400 nM; MIC (Aspergillus fumigatus [3]): 6.6 µM (≈ 1.94 µg/mL); MIC (Candida albicans [4]): 2.7 µM (≈ 0.795 µg/mL); MIC (Candida albicans [5]): 8 µM (≈ 2.36 µg/mL); MIC (Candida albicans [7]): 2.7 µM (≈ 0.795 µg/mL); IC50 (Cryptococcus neoformans [10]): 1100 nM; Activity (SK-MEL): Non-toxic; IC50 (Candida albicans [11]): 1.3 µM; MIC (Candida albicans [11]): 2.7 µM (≈ 0.795 µg/mL); IC50 (Candida albicans [12]): 800 nM; MFC (Candida albicans [12]): 2.7 µM (≈ 0.795 µg/mL); MIC (Candida albicans [12]): 1.3 µM (≈ 0.383 µg/mL); IC50 (Candida albicans [13]): 1.5 µM; MIC (Candida albicans [13]): 8 µM (≈ 2.36 µg/mL); Activity (SK-OV-3): Non-toxic; IC50 (Trichophyton rubrum [14]): 1 µM; MFC (Trichophyton rubrum [14]): 5.3 µM (≈ 1.56 µg/mL); MIC (Trichophyton rubrum [14]): 2 µM (≈ 0.589 µg/mL) |
| CCCCCCCCCCC#CCCCCC(=O)O | Non-toxic | 49.1 µM | 3700 nM | 11.7 µM (≈ 3.12 µg/mL) | 7.3 µM (≈ 1.94 µg/mL) | 66.7 µM | 188 µM | 36.6 µM | 141 µM (≈ 37.5 µg/mL) | 150 µM | Non-toxic | 1900 nM | 4.4 µM (≈ 1.17 µg/mL) | Non-toxic | 4100 nM | 29.3 µM (≈ 7.81 µg/mL) | 3000 nM | 5.9 µM (≈ 1.57 µg/mL) | 5.9 µM (≈ 1.57 µg/mL) | Non-toxic | IC50 (Cryptococcus neoformans [15]): > 188 µM; IC50 (Aspergillus niger): > 188 µM; IC50 (Candida albicans [4]): 82.2 µM; IC50 (Nakaseomyces glabratus): > 188 µM; IC50 (Cryptococcus neoformans [10]): 1200 nM; MIC (Cryptococcus neoformans [10]): 188 µM (≈ 50 µg/mL); Activity (SK-MEL): Non-toxic; IC50 (Candida albicans [11]): 95.4 µM; IC50 (Candida albicans [12]): > 188000 nM; IC50 (Candida albicans [13]): 18.8 µM; MIC (Candida albicans [13]): 70.4 µM (≈ 18.8 µg/mL); Activity (SK-OV-3): Non-toxic; IC50 (Trichophyton rubrum [14]): 6.5 µM; MFC (Trichophyton rubrum [14]): 23.5 µM (≈ 6.26 µg/mL); MIC (Trichophyton rubrum [14]): 17.6 µM (≈ 4.69 µg/mL) |
